Experimental data taken from the M2OR odorant receptor database.

Columns and labels:
Conditions in all cases: stereoisomer not certain
UniProt A2ATE5 = target: T1, UniProt A2ATE5
T1 sequence (whole entry): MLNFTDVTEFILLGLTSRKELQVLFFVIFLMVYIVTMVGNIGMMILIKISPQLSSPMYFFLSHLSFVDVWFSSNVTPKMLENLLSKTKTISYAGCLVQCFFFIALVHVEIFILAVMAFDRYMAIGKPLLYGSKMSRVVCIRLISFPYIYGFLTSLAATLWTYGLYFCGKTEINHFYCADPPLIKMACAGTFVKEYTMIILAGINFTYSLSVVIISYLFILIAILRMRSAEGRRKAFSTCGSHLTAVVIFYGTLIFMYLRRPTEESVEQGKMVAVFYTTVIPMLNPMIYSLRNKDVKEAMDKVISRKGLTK
In short: (§1)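 Values were gathered from published papers (main text and supplementary material), with extra details requested from the original authors when needed, and checked for typos and inconsistencies. Each receptor–molecule pair is called responsive (active) if the original authors judged the measured signal statistically different from baseline, and non-responsive (inactive) otherwise. Assay methods varied by source, often transient mammalian cell-line luciferase assays. Recorded details include cell line, G-protein, co-transfected protein and tags.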

UniProt A2AVB0 = target: T2, UniProt A2AVB0
T2 sequence (whole entry): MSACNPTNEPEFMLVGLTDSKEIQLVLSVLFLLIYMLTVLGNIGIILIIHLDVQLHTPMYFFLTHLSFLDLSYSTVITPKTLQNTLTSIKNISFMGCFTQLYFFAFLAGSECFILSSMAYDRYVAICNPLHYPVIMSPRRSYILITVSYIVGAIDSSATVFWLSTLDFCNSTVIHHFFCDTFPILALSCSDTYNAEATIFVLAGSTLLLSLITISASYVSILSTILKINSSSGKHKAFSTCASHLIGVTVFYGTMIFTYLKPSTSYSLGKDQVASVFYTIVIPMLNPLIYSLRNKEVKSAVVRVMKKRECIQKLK
In short: as §1

UniProt A2AVB5 = target: T3, UniProt A2AVB5
T3 sequence (whole entry): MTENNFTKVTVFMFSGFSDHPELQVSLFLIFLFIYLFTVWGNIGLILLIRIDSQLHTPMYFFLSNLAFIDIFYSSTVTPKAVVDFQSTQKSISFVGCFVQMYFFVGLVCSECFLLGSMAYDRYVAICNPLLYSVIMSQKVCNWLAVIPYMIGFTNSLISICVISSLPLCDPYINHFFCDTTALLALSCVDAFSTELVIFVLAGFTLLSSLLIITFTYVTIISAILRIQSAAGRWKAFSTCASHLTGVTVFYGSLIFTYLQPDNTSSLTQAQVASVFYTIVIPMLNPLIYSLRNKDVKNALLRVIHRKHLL
In short: as §1

UniProt B2RVX8 = target: T4, UniProt B2RVX8
T4 sequence (whole entry): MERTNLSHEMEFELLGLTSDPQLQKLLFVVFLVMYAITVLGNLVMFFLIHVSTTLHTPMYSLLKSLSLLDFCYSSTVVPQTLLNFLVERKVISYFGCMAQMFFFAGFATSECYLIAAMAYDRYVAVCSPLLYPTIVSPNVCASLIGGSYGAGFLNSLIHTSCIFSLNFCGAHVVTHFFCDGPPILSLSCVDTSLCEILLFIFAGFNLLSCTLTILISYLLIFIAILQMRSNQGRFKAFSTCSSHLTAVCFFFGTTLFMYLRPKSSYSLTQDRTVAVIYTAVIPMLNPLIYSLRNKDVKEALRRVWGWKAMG
In short: as §1

UniProt E9PVX1 = target: T5, UniProt E9PVX1
T5 sequence (whole entry): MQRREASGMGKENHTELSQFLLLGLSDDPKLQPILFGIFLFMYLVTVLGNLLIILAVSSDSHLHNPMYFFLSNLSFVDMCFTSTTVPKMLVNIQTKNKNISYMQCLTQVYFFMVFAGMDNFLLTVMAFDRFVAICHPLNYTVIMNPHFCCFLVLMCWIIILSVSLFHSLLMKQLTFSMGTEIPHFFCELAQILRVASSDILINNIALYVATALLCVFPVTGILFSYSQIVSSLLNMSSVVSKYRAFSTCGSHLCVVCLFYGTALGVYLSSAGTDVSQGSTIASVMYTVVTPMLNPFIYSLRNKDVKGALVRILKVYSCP
In short: as §1

UniProt E9PZ66 = target: T6, UniProt E9PZ66
T6 sequence (whole entry): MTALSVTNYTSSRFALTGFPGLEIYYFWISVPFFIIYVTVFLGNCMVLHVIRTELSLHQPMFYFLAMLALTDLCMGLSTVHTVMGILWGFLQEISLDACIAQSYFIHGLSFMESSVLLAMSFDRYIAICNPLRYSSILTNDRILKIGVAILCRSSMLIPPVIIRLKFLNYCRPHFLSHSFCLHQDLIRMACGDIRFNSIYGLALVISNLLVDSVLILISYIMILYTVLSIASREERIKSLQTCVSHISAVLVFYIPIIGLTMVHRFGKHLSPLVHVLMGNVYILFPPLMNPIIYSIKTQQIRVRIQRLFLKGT
In short: as §1

UniProt E9Q4X7 = target: T7, UniProt E9Q4X7
T7 sequence (whole entry): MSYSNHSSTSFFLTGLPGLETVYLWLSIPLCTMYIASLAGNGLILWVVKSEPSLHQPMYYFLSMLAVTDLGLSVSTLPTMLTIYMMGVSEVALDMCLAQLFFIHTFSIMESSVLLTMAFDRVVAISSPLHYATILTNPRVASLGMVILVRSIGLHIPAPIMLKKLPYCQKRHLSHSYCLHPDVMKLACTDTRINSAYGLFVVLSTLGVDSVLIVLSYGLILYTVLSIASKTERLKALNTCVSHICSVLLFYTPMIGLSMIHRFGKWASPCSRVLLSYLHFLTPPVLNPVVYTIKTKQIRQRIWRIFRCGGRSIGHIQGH
In short: as §1

UniProt E9Q546 = target: T8, UniProt E9Q546
T8 sequence (whole entry): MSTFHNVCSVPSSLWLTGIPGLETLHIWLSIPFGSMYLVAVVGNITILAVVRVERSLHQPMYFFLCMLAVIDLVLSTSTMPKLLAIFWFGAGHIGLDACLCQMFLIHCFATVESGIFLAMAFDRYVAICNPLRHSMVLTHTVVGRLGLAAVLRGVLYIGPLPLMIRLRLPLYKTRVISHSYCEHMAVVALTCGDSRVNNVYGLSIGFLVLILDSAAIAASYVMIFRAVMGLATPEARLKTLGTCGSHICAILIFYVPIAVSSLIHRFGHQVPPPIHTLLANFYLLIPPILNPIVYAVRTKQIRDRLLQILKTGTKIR
In short: as §1

UniProt E9Q6Z7 = target: T9, UniProt E9Q6Z7
T9 sequence (whole entry): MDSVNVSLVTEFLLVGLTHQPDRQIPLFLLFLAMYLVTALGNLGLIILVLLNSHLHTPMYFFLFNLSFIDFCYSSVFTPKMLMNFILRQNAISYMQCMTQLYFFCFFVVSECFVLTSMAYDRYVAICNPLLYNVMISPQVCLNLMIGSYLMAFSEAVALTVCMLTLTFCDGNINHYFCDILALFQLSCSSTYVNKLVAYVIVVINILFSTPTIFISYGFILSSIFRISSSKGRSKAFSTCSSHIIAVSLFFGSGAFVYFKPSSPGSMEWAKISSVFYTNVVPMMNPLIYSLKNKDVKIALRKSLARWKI
In short: as §1

UniProt K7N609 = target: T10, UniProt K7N609
T10 sequence (whole entry): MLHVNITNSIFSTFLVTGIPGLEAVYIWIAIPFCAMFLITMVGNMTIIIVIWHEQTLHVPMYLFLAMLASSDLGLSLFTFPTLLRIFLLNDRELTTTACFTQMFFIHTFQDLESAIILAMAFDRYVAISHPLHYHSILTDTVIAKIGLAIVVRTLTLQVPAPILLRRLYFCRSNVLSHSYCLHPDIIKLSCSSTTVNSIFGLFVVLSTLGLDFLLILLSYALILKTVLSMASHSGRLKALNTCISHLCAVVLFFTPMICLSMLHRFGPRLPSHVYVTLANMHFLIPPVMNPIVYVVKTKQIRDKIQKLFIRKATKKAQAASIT
In short: as §1

UniProt E9PX47 = target: T11, UniProt E9PX47
T11 sequence (whole entry): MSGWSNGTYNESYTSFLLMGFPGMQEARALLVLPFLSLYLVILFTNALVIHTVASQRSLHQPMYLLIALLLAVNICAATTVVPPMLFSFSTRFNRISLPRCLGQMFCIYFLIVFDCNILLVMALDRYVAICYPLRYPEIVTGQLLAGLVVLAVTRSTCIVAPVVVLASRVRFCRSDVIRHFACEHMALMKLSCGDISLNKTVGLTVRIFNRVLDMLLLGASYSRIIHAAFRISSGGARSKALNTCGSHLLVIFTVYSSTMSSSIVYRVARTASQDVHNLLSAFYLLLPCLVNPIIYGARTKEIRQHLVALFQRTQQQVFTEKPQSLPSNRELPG
In short: as §1

UniProt E9PXN3 = target: T12, UniProt E9PXN3
T12 sequence (whole entry): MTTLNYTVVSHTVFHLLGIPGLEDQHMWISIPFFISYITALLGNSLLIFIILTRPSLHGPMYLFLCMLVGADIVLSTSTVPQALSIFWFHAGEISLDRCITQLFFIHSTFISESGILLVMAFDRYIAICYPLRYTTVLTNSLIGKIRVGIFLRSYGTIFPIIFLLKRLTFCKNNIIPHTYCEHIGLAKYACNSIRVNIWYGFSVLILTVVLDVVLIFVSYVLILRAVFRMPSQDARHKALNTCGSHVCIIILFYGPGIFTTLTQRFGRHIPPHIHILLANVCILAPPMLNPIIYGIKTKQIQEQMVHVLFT
In short: as §1

Measured: odorant receptor agonist call

C=C(C)C1CCC(C)C(=O)C1 (configuration not stated)
not listed: UniProt E9PX47 | UniProt E9PXN3
inactive: all other assays above

CCOC(=O)C(C)C
not listed: UniProt E9PX47 | UniProt E9PXN3
inactive: all other assays above

CCC(=O)C(=O)CC
not listed: UniProt E9PX47 | UniProt E9PXN3
inactive: all other assays above

CCCCCCCCCO
inactive: all assays above

CCCC(=O)C(C)=O
not listed: UniProt E9PX47 | UniProt E9PXN3
inactive: all other assays above
